Measurements: ChEMBL document CHEMBL1149263, “Structure-activity relationships in platelet-activating factor. 12. Synthesis and biological evaluation of platelet-activating factor antagonists with anti-HIV-1 activity” (J Med Chem, 2004)
pIC50: −log10 of the molar value.

What was measured:
Mus musculus = organism: Mus musculus; assay: Blood-brain transfer coefficient in OF1 mouse by in situ brain perfusion method; format: ADME, organism-based; settings: in vivo
Outline: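 In situ brain perfusion in anaesthetized mice (ip xylazine 8 mg/kg, ketamine 140 mg/kg) through a right common carotid catheter. Perfusate was bicarbonate-buffered saline with 9 mM D-glucose, gassed 95% O2/5% CO2, pH 7.4, 37 °C, carrying [³H]tracer at 0.3–0.4 μCi/mL, with [¹⁴C]sucrose as vascular marker. Brain distribution volume was computed from right-hemisphere radioactivity; five animals.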

[1] = Cytotoxicity against human MDM cells by neutral red staining; format: cell-based
Outline: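 Fifty percent cytotoxic concentration in monocyte-derived macrophages, assessed by neutral red staining.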

[2] = Cytotoxicity against human MDM cells by neutral red staining at 10 uM; format: cell-based
[3] = Cytotoxicity against human MDM cells by neutral red staining at 1 uM; format: cell-based
Plasma = assay: Inhibition of PAF-induced platelet aggregation in rabbit platelet-rich plasma; format: functional; settings: Oryctolagus cuniculus
Outline: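 Rabbit platelet-rich plasma was prepared from New Zealand rabbit auricular-artery blood collected in 3.8% citrate (pH 7.4) and spun 15 min at 1200 rpm. Antagonists in EtOH (10⁻² to 10⁻⁷ M) were added to stirred PRP for 2 min, then challenged with 2.5 nM PAF. Aggregation was followed by light transmission against a PAF-alone control. IC50 was taken from dose–response curves (five or six determinations).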

[4] = tested on: Human immunodeficiency virus 1; assay: Inhibition of HIV1 BAL replication in MDM cells assessed by measuring reverse transcriptase at 100 uM; format: functional; settings: Human immunodeficiency virus 1, BAL
Outline: (§1)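 Monocyte-derived macrophages were infected with the macrophage-tropic HIV-1/Ba-L strain. HIV-1 replication was read as reverse transcriptase activity in culture supernatants. Values come from a single measurement.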

[5] = tested on: Human immunodeficiency virus 1; assay: Antiviral activity against HIV1 BAL in human MDM cells; format: functional, organism-based; settings: Human immunodeficiency virus 1, BAL; outline: as §1
[6] = Partition coefficient, log P of the compound; format: physicochemical; settings: octanol/water
Rattus norvegicus [7] = assay: Cmax in Sprague-Dawley rat at 100 mg/kg, iv normalized to 1 mg/kg; format: ADME, organism-based; parameters: dose 100 mg/kg, route intravenous; settings: in vivo
Outline: (§2)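 Single dose given to male Sprague–Dawley rats, three animals. Each animal received 100 mg/kg iv and 500 mg/kg orally. Plasma Cmax, t1/2, AUC and oral bioavailability were determined, and all parameters were normalized to a 1 mg/kg dose so the two routes could be compared.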

[8] = Half life in Sprague-Dawley rat at 100 mg/kg, iv normalized to 1 mg/kg; format: ADME, organism-based; settings: in vivo; outline: as §2
Rattus norvegicus [9] = assay: AUC in Sprague-Dawley rat at 100 mg/kg, iv normalized to 1 mg/kg; format: ADME, organism-based, Plasma; settings: in vivo; outline: as §2
Rattus norvegicus [10] = assay: Cmax in Sprague-Dawley rat at 500 mg/kg, po normalized to 1 mg/kg; format: ADME, organism-based; parameters: dose 500 mg/kg, route oral; settings: in vivo; outline: as §2
[11] = Half life in Sprague-Dawley rat at 500 mg/kg, po normalized to 1 mg/kg; format: ADME, organism-based; settings: in vivo; outline: as §2
Rattus norvegicus [12] = assay: AUC in Sprague-Dawley rat at 500 mg/kg, po normalized to 1 mg/kg; format: ADME, organism-based, Plasma; settings: in vivo; outline: as §2
[13] = Bioavailability in Sprague-Dawley rat at 500 mg/kg, po normalized to 1 mg/kg; format: ADME, organism-based; settings: in vivo; outline: as §2

pIC50 (Plasma) | pIC50 [5] | Structure (SMILES) | CC50 [1] | other results
– | – | [3H]COc1c(OC)cc(C(=O)N2CCN(C(=O)c3cc(OC)c(OC)c(OC)c3)C(COC(=O)N(CC)CC)C2)cc1OC (stereo not drawn) | – | Kin (Mus musculus): 1.02 µL/s/g
< 5.30 | – | CCN(CC)C(=S)OCC1CN(C(=O)c2cc(OC)c(OC)c(OC)c2)CCN1C(=O)c1cc(OC)c(OC)c(OC)c1 (stereo not drawn) | > 1 µM | Activity [2]: Toxic; Activity [3]: Not Active
6.43 | – | CCCN(CCC)C(=O)OCC1CN(C(=O)c2cc(OC)c(OC)c(OC)c2)CCN1C(=O)c1cc(OC)c(OC)c(OC)c1 (stereo not drawn) | > 100 µM | inhibition at 100 µM [4]: 66%
6.17 | 5.00 | CCCCNC(=O)OCC1CN(C(=O)c2cc(OC)c(OC)c(OC)c2)CCN1C(=O)c1cc(OC)c(OC)c(OC)c1 (stereo not drawn) | > 100 µM | –
6.80 | < 4.00 | CCC(=O)OCC1CN(C(=O)c2cc(OC)c(OC)c(OC)c2)CCN1C(=O)c1cc(OC)c(OC)c(OC)c1 (stereo not drawn) | > 100 µM | –
5.30 | 4.60 | COc1cc(C(=O)N2CCN(C(=O)c3cc(OC)c(OC)c(OC)c3)C(CNC(=O)OC(C)C)C2)cc(OC)c1OC (stereo not drawn) | > 100 µM | –
< 5.00 | < 5.00 | CCCN(CCC)C(=O)NCC1CN(C(=O)c2cc(OC)c(OC)c(OC)c2)CCN1C(=O)c1cc(OC)c(OC)c(OC)c1 (stereo not drawn) | > 100 µM | –
< 5.00 | 6.00 | CCCCCCNC(=O)NCC1CN(C(=O)c2cc(OC)c(OC)c(OC)c2)CCN1C(=O)c1cc(OC)c(OC)c(OC)c1 (stereo not drawn) | > 100 µM | –
< 5.00 | 4.49 | COc1cc(C(=O)N2CCN(C(=O)c3cc(OC)c(OC)c(OC)c3)C(CNC(=O)Nc3c(C)cccc3C)C2)cc(OC)c1OC (stereo not drawn) | > 100 µM | –
< 5.00 | 4.40 | CCN(CC)C(=O)NCC1CN(C(=O)c2cc(OC)c(OC)c(OC)c2)CCN1C(=O)c1cc(OC)c(OC)c(OC)c1 (stereo not drawn) | > 100 µM | –
5.80 | – | COc1cc(C(=O)N2CCN(C(=O)c3cc(OC)c(OC)c(OC)c3)C(COC(=S)N(C)C)C2)cc(OC)c1OC (stereo not drawn) | > 100 µM | inhibition at 100 µM [4]: 76%
5.10 | 4.96 | CCN(CC)C(=O)OCC1CN(C(=O)c2cc(OC)c(OC)c(OC)c2)CCN1C(=O)c1cc(OC)c(OC)c(OC)c1 (stereo not drawn) [PMS-601] | > 1000 µM | logP [6]: 0.8; Cmax (Rattus norvegicus [7]): 861 ng/mL; half-life [8]: 2.14 h; AUC (Rattus norvegicus [9]): 1828 ng·h/mL; Cmax (Rattus norvegicus [10]): 33 ng/mL; half-life [11]: 2.29 h; AUC (Rattus norvegicus [12]): 177 ng·h/mL; bioavailability [13]: 10.9%
